Substitutions are numbered along the chain they refer to. Residues, ends and D or L forms follow the SMILES beside them. *: point of attachment. FITC = O=C1OC2(c3ccc(O)cc3Oc3cc(O)ccc32)c2ccc(NC(=S)*)cc21; Ahx = NCCCCCC(=O)O
Tests used:
[1] = target: T1, RAMP1-CTR.34–141 WT (inactive PNGase F) (Homo sapiens, UniProt O60894+P30988, fusion); experiment: FP saturation binding, RAMP1-CTR.34–141 WT, inactive PNGase F; conditions: Figure S8D, 10 nM probe, pH 7.4, mean ± SEM, N = 3
T1 sequence (P30988 34-141): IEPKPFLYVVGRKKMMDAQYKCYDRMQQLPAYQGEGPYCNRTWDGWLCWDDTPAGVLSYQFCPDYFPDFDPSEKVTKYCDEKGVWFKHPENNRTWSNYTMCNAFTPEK
How it was run: (§1)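 RAMP1-CTR ECD fusion WT was expressed in HEK293S GnTI cells, TEV-cleaved to remove MBP, then purified by IMAC/SEC. FP saturation binding at room temperature used 10 nM FITC-peptide probe and titrated receptor. Buffer: HEPES pH 7.4 with BSA, maltose, EDTA, Tween 20. Duplicates, pKD by nonlinear fit.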

[2] = target: T2, RAMP1-CTR.34–141 N130D (Homo sapiens, UniProt O60894+P30988, N130D/fusion); experiment: FP saturation binding, RAMP1-CTR.34–141 N130D; conditions: Figure S8D; no enzyme; 10 nM probe, pH 7.4; mean ± SEM, N = 3
T2 sequence (P30988 34-141 N130D): T1 sequence (P30988 34-141) with N97D

[3] = target: RAMP1-CTR.34–141 WT (PNGase F) (Homo sapiens, UniProt O60894+P30988, N125D/N130D/N73D); experiment: FP saturation binding, RAMP1-CTR.34–141 WT, PNGase F; conditions: Figure S8D, 10 nM probe, pH 7.4, N = 3
How it was run: as §1

[4] = target: T3, Glycan-free CTR.38–141 WT (CTR ECD; E. coli) (Homo sapiens, UniProt P30988); experiment: FP saturation binding, glycan-free CTR.38–141 WT; conditions: glycan-free vs Endo H-treated WT
T3 sequence (P30988 38-141): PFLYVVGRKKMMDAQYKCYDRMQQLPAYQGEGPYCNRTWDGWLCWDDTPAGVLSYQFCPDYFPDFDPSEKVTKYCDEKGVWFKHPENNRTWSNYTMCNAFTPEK

[5] = target: T4, CTR.38–141 N130D (CTR ECD; HEK293S GnTI^−, Endo H) (Homo sapiens, UniProt P30988, N130D); experiment: FP saturation binding, CTR.38–141 N130D, Endo H; conditions: N130D vs Endo H-treated WT
T4 sequence (P30988 38-141 N130D): T3 sequence (P30988 38-141) with N93D

[6] = system: glucagon-like peptide 1 receptor (GLP-1R); conditions: cited from earlier work
[7] = system: glucagon-like peptide 1 receptor (GLP-1R); conditions: cited from earlier work; remark: listed apart in the source
[8] = system: IL-7 receptor α unit (IL-7Rα) ectodomain; conditions: cited from earlier work
[9] = system: Pituitary adenylate cyclase activating polypeptide (PACAP) type I (PAC1) receptor; conditions: tunicamycin treatment, binding capacity not altered; cited from earlier work
[10] = system: PTH type 1 receptor (PTH1R); conditions: cited from earlier work
[11] = system: CTR ECD; conditions: isolated ECD; cited from earlier work
[12] = system: CTR; conditions: cited from earlier work

## CC(C)C[C@H](NC(=O)[C@H](CCCNC(=N)N)NC(=O)[C@@H](NC(=O)[C@H](CC(C)C)NC(=O)[C@H](Cc1ccccc1)NC(=O)[C@H](CC(N)=O)NC(=O)[C@H](C)NC(=O)CCCCCNC(=S)Nc1ccc2c(c1)C(=O)OC21c2ccc(O)cc2Oc2cc(O)ccc21)C(C)C)C(=O)N[C@@H](CCC(N)=O)C(=O)N[C@H](C(=O)N[C@@H](Cc1ccc(O)cc1)C(=O)N1CCC[C@H]1C(=O)N[C@@H](CCCNC(=N)N)C(=O)N[C@H](C(=O)N[C@@H](CC(N)=O)C(=O)N[C@H](C(=O)NCC(=O)N[C@@H](C)C(=O)N[C@@H](CC(N)=O)C(=O)N[C@H](C(=O)N[C@@H](Cc1ccc(O)cc1)C(N)=O)[C@@H](C)O)C(C)C)[C@@H](C)O)[C@@H](C)O [FITC-AC413(6–25)] ({FITC-Ahx}-ANFLVRLQTYPRTNVGANTY-NH2; N-terminus and C-terminus assumed)
[1]
  pKD: 6.01 ± 0.03
[2]
  pKD: 5.12 ± 0.07
[3]
  pKD: < 5.0

## C[C@@H](O)[C@H](NC(=O)[C@H](CC(N)=O)NC(=O)[C@@H](NC(=O)[C@H](CCCNC(=N)N)NC(=O)[C@@H]1CCCN1C(=O)[C@H](Cc1ccc(O)cc1)NC(=S)Nc1ccc2c(c1)C(=O)OC21c2ccc(O)cc2Oc2cc(O)ccc21)[C@@H](C)O)C(=O)NCC(=O)N[C@@H](CO)C(=O)NCC(=O)N[C@H](C(=O)N1CCC[C@H]1C(N)=O)[C@@H](C)O [FITC-sCT(22–32)] ({FITC}-YPRTNTGSGTP-NH2)
[4]
  affinity decrease: over 5 fold
[5]
  affinity decrease: over 5 fold

## GLP-1: GLP-1, ligand of glucagon-like peptide 1 receptor
[6]
  affinity, double mutation of two N-glycosylation sites: significantly reduced GLP-1 affinity
[7]
  signaling potency, double mutation of two N-glycosylation sites: significantly reduced GLP-1 affinity and signaling potency

## IL-7: IL-7, ligand of IL-7 receptor α unit
[8]
  association rate with N-glycosylated receptor: accelerated association rate
  effect of N-glycosylation on binding affinity: significantly increased IL-7 binding affinity

## PACAP-27
[9]
  affinity decrease by tunicamycin: 30 fold

## PTH: PTH, ligand of PTH type 1 receptor
[10]; N161D mutation of PTH1R
  binding affinity, N161D mutation: did not change the binding affinity for PTH
[10]; human PTH1R expressed in mammalian cells, tunicamycin treatment
  binding affinity after tunicamycin: no changes in PTH binding affinity

## calcitonin
[11]
  binding affinity enhancement by CTR N-glycosylation: ~ 10 fold

## salmon calcitonin
[12]
  affinity vs human calcitonin: higher affinity than human calcitonin

From publication PMC7225057 (Journal of molecular biology, 2020)
